Measured values of several laboratories.
Protocols differ between the studies behind these lines.
Read-out: enzyme activity
Action: inhibitor
BRAF: Serine/threonine-protein kinase B-raf (BRAF, Homo sapiens, UniProt P15056)
BRAF V600E: Serine/threonine-protein kinase B-raf (BRAF, Homo sapiens, UniProt P15056, V600E)

| Compound | target | technique | concentration | inhibition [%] |
| --- | --- | --- | --- | --- |
| Cn1cncc1C1=CN(c2ncnc3[nH]cnc23)CCS1 | BRAF | radiometric | 50 nM | 12.9 |
| CS(=O)(=O)Nc1cccc(-c2csc(NC(=O)CSc3nc4nccnc4c(=O)n3CCc3ccccc3)n2)c1 | BRAF | – | 10 µM | 1 |
| COc1cc2nccc(Oc3ccc(NC(=O)c4c5n(n(-c6ccc(F)cc6)c4=O)CCCC5)cc3)c2cc1OC | BRAF | – | 0.1 µM | 18 |
| COc1ccc(-c2csc(NN=C(CS(=O)(=O)c3ccccc3)c3ccc(F)cc3)n2)cc1 | BRAF V600E | ATP luminescence | 10 nM | 25 |
| CN1CC(Oc2cnc(C#N)cc2-c2ccn3nc(NC(=O)C4CC4)cc3c2)C1 | BRAF | – | 1 µM | 2 |
| COc1cc2ncnc(Nc3ccc(Oc4ccccc4)c(C)c3C)c2cc1OC | BRAF | – | 1 µM | 11 |
| C=CC(=O)Nc1cc(Nc2nccc(Nc3cc(Cl)c(F)cc3C(C)(C)O)n2)c(OC)cc1N1CC[C@@H](N(C)C)C1 | BRAF | – | 1 µM | 4 |
| COc1cc(-c2cc(-c3ccc(N4CCNCC4)cc3)cnc2N)cc(OC)c1OC | BRAF V600E | – | 0.1 µM | 5 |
| Cc1ccc(N=Nc2sc(NN=C(CS(=O)(=O)c3ccccc3)c3ccc(C)cc3)nc2C)cc1 | BRAF V600E | ATP luminescence | 10 µM | 87 |
| O=C(CSc1nc2nccnc2c(=O)n1CCc1ccccc1)Nc1nccs1 | BRAF V600E | – | 10 µM | -2 |
| Cc1ccc(C(CS(=O)(=O)c2ccccc2)=NN=C2N=C(c3ccc(Br)cc3)CS2)cc1 | BRAF V600E | ATP luminescence | 1 µM | 79 |
| CN(C)C1CCN(CC#Cc2nn(C3CCCC3)c3nc(NCc4ccccc4)ncc23)C1 (stereo not drawn) | BRAF | FRET | 1 µM | 1 |
